Assay results from ChEMBL document CHEMBL4680175, “Sulfonamide-based ring-fused analogues for CAN508 as novel carbonic anhydrase inhibitors endowed with antitumor activity: Design, synthesis, and in vitro biological evaluation” (Eur J Med Chem, 2020).
Calls of active or inactive are those of the source. The calls are words filed in the database; no cut-off is given here.

Tests used:
ACHN = experiment: Antitumor activity against human ACHN cells assessed as cell growth inhibition at 10 uM incubated for 48 hrs by sulforhodamine B assay; assay type: functional; conditions: read-out: GI
In short: (§1)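 NCI Drug Evaluation Branch protocol: primary single-dose screen at 10 μM across a 57-line human cancer panel. Drug exposure is 48 h. Cell growth and viability are read by sulforhodamine B assay. Data are given as a mean graph of percent growth of treated cells and reported as percentage growth inhibition (GI%).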

SK-OV-3 = experiment: Antitumor activity against human SK-OV-3 cells assessed as cell growth inhibition at 10 uM incubated for 48 hrs by sulforhodamine B assay; assay type: functional; conditions: read-out: GI; in short: as §1
UACC-257 = experiment: Antitumor activity against human UACC-257 cells assessed as cell growth inhibition at 10 uM incubated for 48 hrs by sulforhodamine B assay; assay type: functional; conditions: read-out: GI
In short: (§2)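 NCI one-dose screen: 57-cell-line panel exposed at 10 μM for 48 h, Drug Evaluation Branch protocol. Growth and viability read by sulforhodamine B; data given as percent growth inhibition from the mean-graph of percent growth of treated cells.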

UACC-62 = experiment: Antitumor activity against human UACC-62 cells assessed as cell growth inhibition at 10 uM incubated for 48 hrs by sulforhodamine B assay; assay type: functional; conditions: read-out: GI; in short: as §2
RPMI-8226 = experiment: Antitumor activity against human RPMI8226 cells assessed as cell growth inhibition at 10 uM incubated for 48 hrs by sulforhodamine B assay; assay type: functional; conditions: read-out: GI; in short: as §1
OVCAR-8 = experiment: Antitumor activity against human OVCAR-8 cells assessed as cell growth inhibition at 10 uM incubated for 48 hrs by sulforhodamine B assay; assay type: functional; conditions: read-out: GI; in short: as §1
M14 = experiment: Antitumor activity against human M14 cells assessed as cell growth inhibition at 10 uM incubated for 48 hrs by sulforhodamine B assay; assay type: functional; conditions: read-out: GI; in short: as §1
A549 = experiment: Antitumor activity against human A549/ATCC cells assessed as cell growth inhibition at 10 uM incubated for 48 hrs by sulforhodamine B assay; assay type: functional; conditions: read-out: GI; in short: as §1
NCI-H23 = experiment: Antitumor activity against human NCI-H23 cells assessed as cell growth inhibition at 10 uM incubated for 48 hrs by sulforhodamine B assay; assay type: functional; conditions: read-out: GI; in short: as §1
MDA-MB-435 = experiment: Antitumor activity against human MDA-MB-435 cells assessed as cell growth inhibition at 10 uM incubated for 48 hrs by sulforhodamine B assay; assay type: functional; conditions: read-out: GI; in short: as §1
SR = experiment: Antitumor activity against human SR cells assessed as cell growth inhibition at 10 uM incubated for 48 hrs by sulforhodamine B assay; assay type: functional; conditions: read-out: GI; in short: as §2
OVCAR-5 = experiment: Antitumor activity against human OVCAR-5 cells assessed as cell growth inhibition at 10 uM incubated for 48 hrs by sulforhodamine B assay; assay type: functional; conditions: read-out: GI; in short: as §1
786-0 = experiment: Antitumor activity against human 786-0 cells assessed as cell growth inhibition at 10 uM incubated for 48 hrs by sulforhodamine B assay; assay type: functional; conditions: read-out: GI; in short: as §1
NCI/ADR-RES = experiment: Antitumor activity against human NCI/ADR-RES cells assessed as cell growth inhibition at 10 uM incubated for 48 hrs by sulforhodamine B assay; assay type: functional, cell-based; in short: as §1
HT-29 = experiment: Antitumor activity against human HT-29 cells assessed as cell growth inhibition at 10 uM incubated for 48 hrs by sulforhodamine B assay; assay type: functional; conditions: read-out: GI; in short: as §1
OVCAR-3 = experiment: Antitumor activity against human OVCAR-3 cells assessed as cell growth inhibition at 10 uM incubated for 48 hrs by sulforhodamine B assay; assay type: functional; conditions: read-out: GI; in short: as §1
HCT-15 = experiment: Antitumor activity against human HCT15 cells assessed as cell growth inhibition at 10 uM incubated for 48 hrs by sulforhodamine B assay; assay type: functional; conditions: read-out: GI; in short: as §1
HCC 2998 = experiment: Antitumor activity against human HCC2998 cells assessed as cell growth inhibition at 10 uM incubated for 48 hrs by sulforhodamine B assay; assay type: functional; conditions: read-out: GI; in short: as §1
OVCAR-4 = experiment: Antitumor activity against human OVCAR-4 cells assessed as cell growth inhibition at 10 uM incubated for 48 hrs by sulforhodamine B assay; assay type: functional; conditions: read-out: GI; in short: as §1
K562 = experiment: Antitumor activity against human K562 cells assessed as cell growth inhibition at 10 uM incubated for 48 hrs by sulforhodamine B assay; assay type: functional; conditions: read-out: GI; in short: as §1
A498 = experiment: Antitumor activity against human A498 cells assessed as cell growth inhibition at 10 uM incubated for 48 hrs by sulforhodamine B assay; assay type: functional; conditions: read-out: GI; in short: as §1
SW-620 = experiment: Antitumor activity against human SW620 cells assessed as cell growth inhibition at 10 uM incubated for 48 hrs by sulforhodamine B assay; assay type: functional; conditions: read-out: GI; in short: as §2
SK-MEL-28 = experiment: Antitumor activity against human SK-MEL-28 cells assessed as cell growth inhibition at 10 uM incubated for 48 hrs by sulforhodamine B assay; assay type: functional; conditions: read-out: GI; in short: as §1
SNB-19 = experiment: Antitumor activity against human SNB-19 cells assessed as cell growth inhibition at 10 uM incubated for 48 hrs by sulforhodamine B assay; assay type: functional; conditions: read-out: GI; in short: as §1
EKVX = experiment: Antitumor activity against human EKVX cells assessed as cell growth inhibition at 10 uM incubated for 48 hrs by sulforhodamine B assay; assay type: functional; conditions: read-out: GI; in short: as §1
SF-295 = experiment: Antitumor activity against human SF295 cells assessed as cell growth inhibition at 10 uM incubated for 48 hrs by sulforhodamine B assay; assay type: functional; conditions: read-out: GI; in short: as §1
COLO 205 = experiment: Antitumor activity against human COLO205 cells assessed as cell growth inhibition at 10 uM incubated for 48 hrs by sulforhodamine B assay; assay type: functional; conditions: read-out: GI; in short: as §1
HL-60(TB) = experiment: Antitumor activity against human HL-60(TB) cells assessed as cell growth inhibition at 10 uM incubated for 48 hrs by sulforhodamine B assay; assay type: functional; conditions: read-out: GI
In short: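 Single-dose NCI-60-type screen of 57 human cancer cell lines at 10 μM under the NCI Drug Evaluation Branch protocol. Drugs exposed for 48 h; growth and viability read by sulforhodamine B assay. Data given as mean-graph percent growth of treated cells, expressed as percent growth inhibition.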

TK-10 = experiment: Antitumor activity against human TK-10 cells assessed as cell growth inhibition at 10 uM incubated for 48 hrs by sulforhodamine B assay; assay type: functional; conditions: read-out: GI; in short: as §2
MDA-MB-468 [1] = experiment: Antiproliferative activity against human MDA-MB-468 cells measured after 48 hrs under CoCl2-induced hypoxic condition by MTT assay; assay type: functional, cell-based; conditions: MDA-MB-468, 48 h
MDA-MB-468 [2] = experiment: Antiproliferative activity against human MDA-MB-468 cells measured after 48 hrs under normoxic condition by MTT assay; assay type: functional, cell-based; conditions: MDA-MB-468, 48 h
MCF7 [3] = experiment: Antiproliferative activity against human MCF7 cells measured after 48 hrs under normoxic condition by MTT assay; assay type: functional, cell-based; conditions: MCF7, 48 h
MCF7 [4] = experiment: Antiproliferative activity against human MCF7 cells measured after 48 hrs under CoCl2-induced hypoxic condition by MTT assay; assay type: functional, cell-based; conditions: MCF7, 48 h
MCF7 [5] = experiment: Induction of cell cycle arrest in human MCF7 cells assessed as fold increase in apoptotic cells at sub-G1 phase at IC50 concentration incubated for 24 hrs by PI/RNase staining based flow cytometric analysis relative to control; assay type: functional
In short: (§3)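 Cells were washed in ice-cold PBS, fixed in ice-cold 70% ethanol, treated with 100 µg/mL RNase and stained with 40 µg/mL PI. DNA content was read by flow cytometry, with sub-G1 compared against control.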

MCF7 [6] = experiment: Induction of cell cycle arrest in human MCF7 cells assessed as decrease in S phase population at IC50 concentration incubated for 24 hrs by PI/RNase staining based flow cytometric analysis; assay type: functional; in short: as §3
MCF7 [7] = experiment: Induction of apoptosis in human MCF7 cells assessed as late apoptotic cells by Annexin V-FITC/propidium iodide staining based flow cytometric analysis (reference value: 0.29 %); assay type: functional
MCF7 [8] = experiment: Induction of cell cycle arrest in human MCF7 cells assessed as accumulation at G2/M phase at IC50 concentration incubated for 24 hrs by PI/RNase staining based flow cytometric analysis; assay type: functional; in short: as §3

| SMILES | inhibition of growth at 10 µM (ACHN) [%] | inhibition of growth at 10 µM (SK-OV-3) [%] | inhibition of growth at 10 µM (UACC-257) [%] | inhibition of growth at 10 µM (UACC-62) [%] | inhibition of growth at 10 µM (RPMI-8226) [%] | inhibition of growth at 10 µM (OVCAR-8) [%] | inhibition of growth at 10 µM (M14) [%] | inhibition of growth at 10 µM (A549) [%] | inhibition of growth at 10 µM (NCI-H23) [%] | inhibition of growth at 10 µM (MDA-MB-435) [%] | inhibition of growth at 10 µM (SR) [%] | inhibition of growth at 10 µM (OVCAR-5) [%] | inhibition of growth at 10 µM (786-0) [%] | Activity (NCI/ADR-RES) | inhibition of growth at 10 µM (HT-29) [%] | inhibition of growth at 10 µM (OVCAR-3) [%] | inhibition of growth at 10 µM (HCT-15) [%] | inhibition of growth at 10 µM (HCC 2998) [%] | inhibition of growth at 10 µM (OVCAR-4) [%] | inhibition of growth at 10 µM (K562) [%] | other results |
| --- | --- | --- | --- | --- | --- | --- | --- | --- | --- | --- | --- | --- | --- | --- | --- | --- | --- | --- | --- | --- | --- |
| Nc1nn2cc(-c3ccccc3)[nH]c2c1/N=N/c1ccc(S(N)(=O)=O)cc1 | 91 | 87 | 31 | 69 | 94 | 63 | 69 | 67 | 54 | 71 | 87 | 35 | 72 | inactive | 61 | 53 | 77 | 54 | 63 | 67 | inhibition of growth at 10 µM (A498): 92%; inhibition of growth at 10 µM (SW-620): 74%; inhibition of growth at 10 µM (SK-MEL-28): 55%; inhibition of growth at 10 µM (SNB-19): 40%; inhibition of growth at 10 µM (EKVX): 45%; inhibition of growth at 10 µM (SF-295): 52%; inhibition of growth at 10 µM (COLO 205): 55%; inhibition of growth at 10 µM (HL-60(TB)): 72%; inhibition of growth at 10 µM (TK-10): 52% |
| Cc1ccc(-c2nc3c(/N=N/c4ccc(S(N)(=O)=O)cc4)c(N)nn3c(N)c2C#N)cc1 | 100 | 36 | 28 | 47 | 116 | 56 | 54 | 37 | 56 | 48 | 71 | 21 | 35 | inactive | 64 | 76 | 18 | 48 | 48 | 80 | IC50 (MDA-MB-468 [1]): 3.03 µM; IC50 (MDA-MB-468 [2]): 1.37 µM; inhibition of growth at 10 µM (A498): 41%; inhibition of growth at 10 µM (SW-620): 83%; inhibition of growth at 10 µM (SK-MEL-28): 47%; IC50 (MCF7 [3]): 6.8 µM; inhibition of growth at 10 µM (SNB-19): 42%; inhibition of growth at 10 µM (EKVX): 30%; inhibition of growth at 10 µM (SF-295): 51%; IC50 (MCF7 [4]): 15.1 µM; inhibition of growth at 10 µM (COLO 205): 86%; inhibition of growth at 10 µM (HL-60(TB)): 97%; inhibition of growth at 10 µM (TK-10): 34% |
| N#Cc1c(-c2ccc(Cl)cc2)nc2c(/N=N/c3ccc(S(N)(=O)=O)cc3)c(N)nn2c1N |  |  |  |  | 58 | 25 |  |  |  |  |  |  |  | inactive |  | 25 |  |  |  | 28 | fold change (FC) (MCF7 [5]): 8; IC50 (MDA-MB-468 [1]): 19.6 µM; IC50 (MDA-MB-468 [2]): 11.4 µM; Activity (MCF7 [6]): Active; Activity (MCF7 [7]): 8.2%; Activity (MCF7 [8]): Active; IC50 (MCF7 [3]): 2.07 µM; IC50 (MCF7 [4]): 10.3 µM |
